DDE Tn7 FP inh = DD(E)-Tn7 binding inhibition, primary FP screen; P02675; FP displacement of FITC-Tn7 peptide from fibrin DD(E); 0% = median of compound wells per plate; inhibition, % at 8.3 µM; 370,000 tested, 0.13% active; AID 720508;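 active = inhibition above the mean of compounds falling within the control limits plus 3 SD of them, cut at about 14% in these data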;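 note: 0% = plate median of compound wells and 100% = 10 µM Aha-Tn7 peptide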
Target sequence (P02675 whole entry, looked up): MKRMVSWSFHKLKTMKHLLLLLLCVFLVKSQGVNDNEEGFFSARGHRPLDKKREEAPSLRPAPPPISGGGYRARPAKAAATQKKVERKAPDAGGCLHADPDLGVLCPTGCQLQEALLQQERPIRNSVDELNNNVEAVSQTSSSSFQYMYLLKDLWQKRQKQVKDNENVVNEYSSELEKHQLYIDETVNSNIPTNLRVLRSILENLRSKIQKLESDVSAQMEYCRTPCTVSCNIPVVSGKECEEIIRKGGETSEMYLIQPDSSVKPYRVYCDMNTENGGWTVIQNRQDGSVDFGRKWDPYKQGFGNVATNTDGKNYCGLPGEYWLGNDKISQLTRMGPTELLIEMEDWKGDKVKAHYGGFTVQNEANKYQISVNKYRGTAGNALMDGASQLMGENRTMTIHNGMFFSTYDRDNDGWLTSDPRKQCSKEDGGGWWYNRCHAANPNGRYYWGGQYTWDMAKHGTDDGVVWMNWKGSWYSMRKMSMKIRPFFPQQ
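Assay system: human fibrin DD(E). Input: DD(E) 2 µM final. Medium: Tris buffer with calcium and detergent, pH 7.8. Compound dosing: single point at 8.3 µM. Timing: 10 min plus 3 h, room temperature. Technique: fluorescence polarization of the labelled Tn7 tracer. Read-out: percent inhibition. Replicates: singlicate testing.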
ARFGAP1 inh = rat ARFGAP1 inhibition | AID 651572 | Arfgap1-stimulated ARF1 GTP hydrolysis, GDP FP detection | 360,000 tested, 0.26% active | inhibition, % at 16.5 µM | Q62848;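 active = inhibition above a per-plate limit, mean inhibition of low control wells plus 3 SD, cut at about 25% in these data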;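 note: 0% = DMSO wells with enzyme and 100% = wells lacking Arfgap1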
Target sequence (Q62848 1-136 limits assumed): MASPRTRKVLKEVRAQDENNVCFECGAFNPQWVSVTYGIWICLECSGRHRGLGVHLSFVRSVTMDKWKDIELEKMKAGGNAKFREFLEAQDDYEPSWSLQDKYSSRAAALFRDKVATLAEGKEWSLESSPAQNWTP
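Material: rat Arfgap1 GAP domain (His6, aa 1-136), purified enzyme. Also added: human ARF1(Δ1-17)-GTP substrate. Compound dosing: 16.5 µM single point, 1.26% DMSO. Timing: enzyme reaction 120 min at 25 °C after 20 min preincubation. Signal: GDP detection by fluorescence polarization. Read-out basis: percent inhibition of GAP-stimulated GDP formation, scaled between DMSO and no-Arfgap1 medians.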
ASAP1 inh = inhibitors of human ASAP1 ArfGAP activity. 360,000 tested, 0.19% active. inhibition, % at 16.5 µM. Q9ULH1. ASAP1-stimulated ARF1 GTP hydrolysis, GDP FP detection; in the data active = inhibition above about 25%;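 note: 0% = vehicle with enzyme and substrate and 100% = no enzyme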
Tn6 DDE FP = disrupts Tn6 cyclic peptide binding to fibrin D-Dimer-E complex; P02675; Fibrin DD(E) TRITC-Tn6 fluorescence polarization displacement; inhibition, % at 8.3 µM; 370,000 tested, 0.21% active;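 active = inhibition above a per-campaign cutoff: mean of compounds within control limits plus 3 SD, cut at about 15% in these data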;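 note: 0% = median of all compound wells on the plate and 100% = blocking peptide control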
* hit, by the source's call; . = no result given; + = active, no number. Most compounds without a hit are left out; they make up all but 0.74% or so of the library.

SMILES | DDE Tn7 FP inh | ARFGAP1 inh | ASAP1 inh | Tn6 DDE FP
COc1ccc(Cl)cc1NC(=S)N1CCN(C(=O)c2ccco2)CC1 | -4 | 39* | -3 | 5
COCCNC(=S)N(C)[C@H]1C[C@H]2c3[nH]c4ccccc4c3CCN2C(=O)[C@H]1[C@H](C)O | -4 | 7 | -6 | -7
Cn1c(=O)c(NCCc2ccccc2)c2c3c(cccc31)C(=O)c1ccccc1-2 | -1 | 3 | -9 | +
COc1ccc(C(=O)Cn2c(Cl)nc3c2c(=O)n(C)c(=O)n3C)cc1 | -7 | -4 | -4 | -1
COC(=O)C1=C(C)N(Cc2cccc(C(F)(F)F)c2)C(=NCc2ccc(C(F)(F)F)cc2)NC1c1cccc(C(F)(F)F)c1 (centres undefined) | -3 | 13 | 8 | 8
O=C(N[C@H](C(=O)N1CCC[C@H]1C(=O)NCCc1ccccc1Cl)C1CCCCC1)c1cccs1 | -1 | -2 | -8 | 1
CN(CC(=O)Nc1ccc(F)cc1)C(=O)COC(=O)c1ccc(=O)n(Cc2ccccc2)n1 | 56* | -12 | 5 | 15
CCCCc1c(-c2ccccc2OC)ncn1Cc1ccc(OC)c(Cl)c1 | -5 | 20 | 1 | -7
O=C(O)c1sc2cc(C(F)(F)F)cnc2c1-c1ccccc1 | -6 | 12 | 25* | 5
Nc1ccc(-c2c3ccc(=O)cc-3oc3cc(O)ccc23)cc1C(=O)O | -6 | 12 | -3 | 11
CCN(CC)c1ccc2cc(NC(=O)CCC(=O)O)c(=O)oc2c1 | 10 | 1 | 6 | 44*
CC(=O)Nc1ccc(S(=O)(=O)N2CCN(c3nc(NC4CCCC4)c4ccccc4n3)CC2)cc1 | -3 | 39* | 18 | -5
Nc1[nH]c(C(=O)c2ccc(Cl)cc2)c(-c2ccc(Br)cc2)c1C(=O)NCc1ccc(Cl)cc1Cl | -2 | -1 | 4 | 3
COc1cc2sc3cc(NCCCN4CCOCC4)ccc3c(=O)c2cc1OC | 2 | 31* | 11 | -7
CCc1ccc(NC(=O)Nc2ccsc2C(=O)OC)cc1 | -1 | 6 | 9 | 4
Cc1cc(O)ccc1Nc1cc(-c2cccc(N(C)C)c2)ncn1 | 2 | -1 | -14 | -1
Cc1cc(O)cc(=O)n1-c1cc(F)c(F)c(F)c1 | 0 | -13 | -9 | -3
CC(=O)Nc1ccc(S(=O)(=O)N2CCN(c3cc(C)nc4ccccc34)CC2)cc1 | 0 | 2 | 6 | 0
O=C(Nc1ccc(C2=NCCN2)cc1)c1ccc(C(=O)Nc2ccc(C3=NCCN3)cc2)c([N+](=O)[O-])c1 | 7 | 27* | 3 | -2
CC(C)C[C@@H]1COc2cccc(N3CCCCC3)c2S(=O)(=O)N1 | -10 | -4 | -7 | -6
OCCN(CCO)c1nc(N2CCCCC2)c2nc(N(CCO)CCO)nc(N3CCCCC3)c2n1 | 26* | 4 | 3 | 1
COc1cccc2c1C(=O)c1c(O)c3c(c(O)c1C2=O)CC(O)(C(C)=O)CC3OC1CC(O)C(O)C(C)O1 (centres undefined) | 26* | 17 | 5 | +
CCOc1cccc(CNc2ccc(O)cc2)c1OCc1ccc(Cl)cc1 | -7 | 0 | 8 | 15*
Cc1cc(/C=N/NC(N)=S)c(O)c(/C=N/NC(N)=S)c1 | 43* | 9 | 5 | 5
CCCCC(=O)OCC(=O)C1(O)Cc2c(O)c3c(c(O)c2C(OC2CC(NC(=O)C(F)(F)F)C(O)C(C)O2)C1)C(=O)c1c(OC)cccc1C3=O (centres undefined) | 0 | -1 | 2 | 43*
SMILES | DDE Tn7 FP inh | ARFGAP1 inh | ASAP1 inh | Tn6 DDE FP
CC(=O)C(C(C)=O)C1(O)C(=O)c2ccccc2C1=O | 7 | 32* | 27* | 4
Cn1c(=O)oc2cc(S(=O)(=O)N3CCN(CCO)CC3)ccc21 | 7 | . | . | -6
O=C1c2cccc(NCCNCCO)c2C(=O)c2cccc(NCCNCCO)c21 | 9 | -4 | 11 | 48*
Cc1ccc(Cn2c(C)c3cnn(CC(=O)NC4CCCC4)c(=O)c3c2C)cc1 | -5 | 9 | 12 | -3
O=C(NCc1ccc(C(=O)N2CCOCC2)cc1)c1cccc(Br)c1 | 3 | . | . | 1
C[C@@H]1Cn2cnc(C(=O)N(C)Cc3ccccc3)c2C(=O)N1 | 0 | 1 | -8 | 2
O=[N+]([O-])c1ccc(/C=N/Nc2ccc3ccccc3c2)o1 | -6 | -4 | 25* | -7
Nc1ccc2nc3c(=O)n(CCc4ccccc4)c(=O)[nH]c3nc2c1 | 8 | -4 | -6 | -1
CCc1c(C)nc2ncnn2c1NCc1cccs1 | -4 | 0 | -2 | -2
Brc1ccc(C2=CC(c3cccs3)n3ncnc3N2)cc1 (centres undefined) | 19* | 3 | 5 | 4
Cc1cc2cc(CNC(=O)c3ccc(S(=O)(=O)N4CCCCC4)cc3)ccc2n1C | 2 | -3 | 3 | 164*
Cc1cc(C(=O)O)ccc1N/C=C1\CCCC(C)C1=O (centres undefined) | 2 | 1 | -6 | 6
Oc1ccc(/C=N/Nc2cc(N3CCCC3)nc(N3CCCC3)n2)cc1 | 3 | 28* | 13 | 0
CCn1c(CSc2nnc3ccccn23)nc2cc(C(=O)O)ccc21 | -3 | -6 | -17 | 20*
Cc1c(C(=O)O)c(O)cc2c1C(=O)c1c(O)c([C@@H]3O[C@H](CO)[C@@H](O)[C@H](O)[C@H]3O)c(O)c(O)c1C2=O | 7 | 9 | -2 | 18*
CCN(CC)S(=O)(=O)c1ccc(NC(=O)CSc2ncnc3ccccc23)cc1 | 4 | 0 | -14 | -4
CCc1cc2c(nc1CC)CCCN2C | -4 | 4 | -12 | 7
COCC(=O)N1CCN(C(=O)C(=O)c2cccc(C(F)(F)F)c2)CC1 | 0 | -1 | -1 | -6
CC(C)C[C@@H]1COc2cccc(NCCO)c2S(=O)(=O)N1 | 2 | 7 | 12 | 5
CCN(CC)c1cccc(OC2=NS(=O)(=O)c3ccccc32)c1 | 4 | 9 | 2 | 111*
CCCCNS(=O)(=O)c1ccc2nc(SCC(=O)Nc3sccc3C#N)[nH]c2c1 | -6 | 23 | 27* | -10
Cc1ccc2nc(-c3ccc(NC(=O)CSc4ccccc4)cc3)[nH]c2c1 | -3 | -4 | 0 | 7
O=C1NC(=S)S/C1=C\c1cc(Cl)cc(Cl)c1O | -12 | -33 | -4 | 25*
O=S(=O)(c1ccccc1F)N1CCN(CC(O)c2ccccc2)CC1 (centres undefined) | 4 | -9 | -5 | -7
CCN(CC)S(=O)(=O)c1ccc(N2CCOCC2)c(NC(=O)COc2ccccc2C#N)c1 | 3 | 9 | 37* | -6
Cc1nn(-c2ccccc2)c(N)c1N=Nc1ccccc1 | 3 | 2 | 6 | 2
CCOC(=O)CN1C(=O)C(O)(CC(=O)c2cccc(OC)c2)c2ccccc21 (centres undefined) | -2 | 26* | 12 | 2
CC(C)Cn1c2c(c(O)c(C(=O)Nc3ncccc3O)c1=O)CCCC2 | 4 | -6 | 1 | 2
O=C1C(Nc2ccc(O)cc2)=C/C(=N/S(=O)(=O)c2cccs2)c2ccccc21 | 3 | 9 | 32* | -11

Bioassay records deposited in PubChem by The Scripps Research Institute Molecular Screening Center.
